Data taken from ChEMBL document CHEMBL1157704, “Potent activity against K562 cells by polyamide-seco-CBI conjugates targeting histone H4 genes” (Bioorg Med Chem, 2010).
Calls of active or inactive are those of the source.

Key:
K562 [1] = experiment: Effect on EXOC6B gene expression in human K562 cells assessed as change in mRNA transcript expression at 10 nM after 48 hrs by DNA microarray analysis relative to control; assay type: functional
In short: (§1)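 Transcripts were profiled on Affymetrix GeneChip Human Gene 1.0 ST arrays in K562 cells treated at 10 nM. Treated cells were collected at 6, 12, 24 and 48 h; untreated controls were collected at 48 h. Transcripts changed at least twofold versus control were scored.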

K562 [2] = experiment: Effect on FER gene expression in human K562 cells assessed as change in mRNA transcript expression at 10 nM after 48 hrs by DNA microarray analysis relative to control; assay type: functional; in short: as §1
K562 [3] = experiment: Effect on FERMT2 gene expression in human K562 cells assessed as change in mRNA transcript expression at 10 nM after 48 hrs by DNA microarray analysis relative to control; assay type: functional; in short: as §1
K562 [4] = experiment: Effect on PITPNC1 gene expression in human K562 cells assessed as change in mRNA transcript expression at 10 nM after 48 hrs by DNA microarray analysis relative to control; assay type: functional
In short: (§2)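 K562 CML cells (b3a2 Bcr-Abl) in standard ATCC-recommended culture, exposed once to 10 nM conjugate and harvested at 48 h. Untreated controls were also collected at 48 h. Transcripts were profiled on Human Gene 1.0 ST whole-genome oligonucleotide arrays, and each treated level was expressed relative to the untreated control, with a cutoff of at least twofold change.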

K562 [5] = experiment: Effect on SASH1 gene expression in human K562 cells assessed as change in mRNA transcript expression at 10 nM after 48 hrs by DNA microarray analysis relative to control; assay type: functional; in short: as §2
K562 [6] = experiment: Effect on HIST2H2AB gene expression in human K562 cells assessed as change in mRNA transcript expression at 10 nM after 48 hrs by DNA microarray analysis relative to control; assay type: functional; in short: as §2
K562 [7] = experiment: Effect on THBS1 gene expression in human K562 cells assessed as change in mRNA transcript expression at 10 nM after 48 hrs by DNA microarray analysis relative to control; assay type: functional
In short: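 K562 CML cells (b3a2 Bcr-Abl) kept under standard culture conditions were exposed to 10 nM conjugate and harvested at 6, 12, 24 and 48 h. Untreated controls were harvested at 48 h. Whole-transcript oligonucleotide microarray profiling was done, and changes of at least twofold versus control were scored.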

K562 [8] = experiment: Cytotoxicity against human K562 cells by MTS assay; assay type: functional, cell-based
In short: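 Proliferation of K562 cells (ATCC, standard culture) was read as mitochondrial conversion of the MTS tetrazolium to formazan, using the CellTiter 96 Aqueous One reagent. EC50 was derived from these readings.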

K562 [9] = experiment: Cell cycle arrest in human K562 cells assessed as increase in accumulation at G2/M phase at 125 to 250 nM after 48 hrs propidium iodide staining-based FACS analysis; assay type: functional
In short: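 K562 cells, from ATCC and kept under ATCC-recommended conditions, were treated for 48 h and pelleted at 200g for 5 min. They were resuspended in PBS, fixed with prechilled 70% ethanol and stained with propidium iodide at 50 µg/mL. DNA content was read by flow cytometry to assign the G0–G1, S and G2–M fractions; sub-2C DNA content was taken as apoptosis.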

K562 [10] = experiment: Induction of apoptosis in human K562 cells assessed as viable cells at 250 nM after 48 hrs by annexin-V FITC and propidium iodide staining-based FACS analysis; assay type: functional; conditions: K562, 48 h, read-out: Activity
In short: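 Treated K562 cells […] stained with Annexin V-FITC/propidium iodide. Apoptosis was scored by two-dimensional flow cytometry at a core FACS facility.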

K562 [11] = experiment: Effect on HIST1H4D gene expression in human K562 cells assessed as down-regulation of mRNA transcript expression at 10 nM after 48 hrs by DNA microarray analysis relative to control; assay type: functional; in short: as §1
K562 [12] = experiment: Effect on DHFR gene expression in human K562 cells assessed as change in mRNA transcript expression at 10 nM after 48 hrs by DNA microarray analysis relative to control; assay type: functional; in short: as §1
K562 [13] = experiment: Effect on EGR1 gene expression in human K562 cells assessed as change in mRNA transcript expression at 10 nM after 48 hrs by DNA microarray analysis relative to control; assay type: functional; in short: as §1
K562 [14] = experiment: Effect on RHD/RHCE gene expression in human K562 cells assessed as change in mRNA transcript expression at 10 nM after 48 hrs by DNA microarray analysis relative to control; assay type: functional; in short: as §2
K562 [15] = experiment: Effect on MYL4 gene expression in human K562 cells assessed as change in mRNA transcript expression at 10 nM after 48 hrs by DNA microarray analysis relative to control; assay type: functional; in short: as §2
K562 [16] = experiment: Effect on LOC10012 gene expression in human K562 cells assessed as change in mRNA transcript expression at 10 nM after 48 hrs by DNA microarray analysis relative to control; assay type: functional; in short: as §2
K562 [17] = experiment: Effect on NDUFS4 gene expression in human K562 cells assessed as change in mRNA transcript expression at 10 nM after 48 hrs by DNA microarray analysis relative to control; assay type: functional; in short: as §2
K562 [18] = experiment: Effect on C0MMD1 gene expression in human K562 cells assessed as change in mRNA transcript expression at 10 nM after 48 hrs by DNA microarray analysis relative to control; assay type: functional; in short: as §1
K562 [19] = experiment: Effect on HIST1H2AH gene expression in human K562 cells assessed as change in mRNA transcript expression at 10 nM after 48 hrs by DNA microarray analysis relative to control; assay type: functional; in short: as §1
K562 [20] = experiment: Effect on BAMBI gene expression in human K562 cells assessed as change in mRNA transcript expression at 10 nM after 48 hrs by DNA microarray analysis relative to control; assay type: functional; in short: as §1
K562 [21] = experiment: Effect on HIST2H2AA gene expression in human K562 cells assessed as change in mRNA transcript expression at 10 nM after 48 hrs by DNA microarray analysis relative to control; assay type: functional; in short: as §2
K562 [22] = experiment: Effect on HIST1H2A gene expression in human K562 cells assessed as change in mRNA transcript expression at 10 nM after 48 hrs by DNA microarray analysis relative to control; assay type: functional; in short: as §1
K562 [23] = experiment: Effect on GTDC1 gene expression in human K562 cells assessed as change in mRNA transcript expression at 10 nM after 48 hrs by DNA microarray analysis relative to control; assay type: functional; in short: as §1
K562 [24] = experiment: Effect on HSPA1A gene expression in human K562 cells assessed as change in mRNA transcript expression at 10 nM after 48 hrs by DNA microarray analysis relative to control; assay type: functional; in short: as §2
K562 [25] = experiment: Effect on SNORD80 gene expression in human K562 cells assessed as change in mRNA transcript expression at 10 nM after 48 hrs by DNA microarray analysis relative to control; assay type: functional; in short: as §2
K562 [26] = experiment: Effect on LOC85391 gene expression in human K562 cells assessed as change in mRNA transcript expression at 10 nM after 48 hrs by DNA microarray analysis relative to control; assay type: functional; in short: as §2
[27] = test system: histone H4c gene fragment DNA (human); experiment: Binding affinity to 5'-ACGCCA-3' sequence of 223 bp human histone H4c gene fragment DNA assessed as DNA alkylating activity at 5 to 100 nM after 15 hrs by PAGE

Activity [27]: Active
Structure (SMILES): CC(=O)Nc1cn(C)c(C(=O)Nc2cn(C)c(C(=O)NCCC(=O)Nc3cn(C)c(C(=O)NCCCC(=O)Nc4cc(C(=O)Nc5cn(C)c(C(=O)Nc6ccc7[nH]c(C(=O)N8CC(CCl)c9c8cc(O)c8ccccc98)cc7c6)n5)n(C)c4)n3)n2)n1 (configuration not stated)
fold change (FC) (K562 [1]): >=2
fold change (FC) (K562 [2]): >=2
fold change (FC) (K562 [3]): >=2
fold change (FC) (K562 [4]): >=2
fold change (FC) (K562 [5]): >=2
fold change (FC) (K562 [6]): >=2
fold change (FC) (K562 [7]): >=2
EC50 (K562 [8]): 97 nM
Activity (K562 [9]): Active
viability at 0.25 µM (K562 [10]): 71.8%
fold change (FC) (K562 [11]): 2.43
fold change (FC) (K562 [12]): >=2
fold change (FC) (K562 [13]): >=2
fold change (FC) (K562 [14]): >=2
fold change (FC) (K562 [15]): >=2
fold change (FC) (K562 [16]): >=2
fold change (FC) (K562 [17]): >=2
fold change (FC) (K562 [18]): >=2
fold change (FC) (K562 [19]): >=2
fold change (FC) (K562 [20]): >=2
fold change (FC) (K562 [21]): >=2
fold change (FC) (K562 [22]): >=2
fold change (FC) (K562 [23]): >=2
fold change (FC) (K562 [24]): >=2
fold change (FC) (K562 [25]): >=2
fold change (FC) (K562 [26]): >=2
